In brackets after ≈: the same amount, converted by molar mass.
Experiments:
Assay type in all cases: functional
Candida [1] = experiment: Ratio of weight normalized daily dose in surviving candidemia patient to MIC at 48 hrs against Candida species
How it was run: (§1)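 MICs for patient Candida blood isolates were measured by CLSI M27-A2 microdilution in RPMI 1640-2% dextrose with 0.165 M MOPS, pH 7.0. Fluconazole was tested at 0.5–256 μg/ml in doubling dilutions, incubated at 35°C, and read at 24 h and 48 h by marked turbidity reduction. The fluconazole dose in mg/kg body weight was divided by the 24-h or 48-h MIC.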

Clavispora lusitaniae [2] = experiment: Antimicrobial activity against Candida lusitaniae at 48 hrs
How it was run: (§2)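 Bloodstream isolates from hospitalized candidemia patients, stored at −70°C and subcultured overnight on Sabouraud dextrose agar. Tested by CLSI M27-A2 broth microdilution in RPMI 1640-2% dextrose with 0.165 M MOPS, pH 7.0. Fluconazole was given as serial doubling dilutions from 0.5 to 256.0 μg/ml. Inoculum was a 0.5 McFarland suspension diluted to 2×. Plates were incubated at 35°C. MIC was read at 24 and 48 h as a marked reduction in turbidity, with ATCC 6258 and ATCC 22019 as QC strains.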

Candida albicans [3] = experiment: Antimicrobial activity against Candida albicans at 24 hrs; how it was run: as §2
Candida [4] = experiment: Ratio of weight normalized daily dose in surviving candidemia patient to MIC at 24 hrs against Candida species
How it was run: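 Weight-normalized fluconazole daily dose (mg/kg) was divided by the isolate MIC read at 24 h (CLSI M27-A2 broth microdilution, 35°C). Ratios were log10-transformed before analysis. Surviving patients were compared with nonsurvivors, with logistic regression used against mortality.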

Candida [5] = experiment: Ratio of AUC in non-surviving candidemia patient to MIC at 48 hrs against Candida species
How it was run: (§3)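 Bloodstream Candida isolates came from hospitalized adults treated with fluconazole. MICs were measured by CLSI M27-A2 broth microdilution in RPMI 1640-2% dextrose with 0.165 M MOPS, pH 7.0. Fluconazole was tested in doubling dilutions of 0.5–256 μg/ml at 35°C, read at 24 and 48 h as a marked drop in turbidity. AUC is the individual dose divided by clearance estimated from creatinine clearance. The ratio is AUC divided by the 24- or 48-h MIC.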

Nakaseomyces glabratus [6] = experiment: Antimicrobial activity against Candida glabrata at 24 hrs; how it was run: as §2
Candida parapsilosis [7] = experiment: Ratio of AUC in candidemia patient to MIC against Candida parapsilosis; how it was run: as §3
Clavispora lusitaniae [8] = experiment: Antimicrobial activity against Candida lusitaniae at 24 hrs; how it was run: as §2
Candida albicans [9] = experiment: Ratio of weight normalized daily dose in candidemia patient to MIC at 48 hrs against Candida albicans
How it was run: (§4)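 Fluconazole daily dose (mg/kg) of each nonneutropenic candidemia patient divided by the MIC of their bloodstream isolate. MIC by CLSI M27-A2 broth microdilution in RPMI 1640-2% dextrose, 0.165 M MOPS, pH 7.0. Serial doubling dilutions ran 0.5–256.0 μg/ml. Inoculum was a 0.5 McFarland suspension diluted to 2×. Incubated at 35°C; MIC read at 24 and 48 h as marked turbidity reduction.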

Homo sapiens [10] = species: Homo sapiens; experiment: Mortality rate in Candida albicans infected candidemia patient
How it was run: (§5)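 Subjects were adults (≥18 y) hospitalized >48 h before a Candida-positive blood culture, enrolled 2002–2005 at two hospitals, and treated with fluconazole. Patients were excluded if fluconazole started >24 h before culture or >2 days after it. Species was identified by Vitek YBC or API 20C Aux. Mortality is given per infecting species.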

Homo sapiens [11] = species: Homo sapiens; experiment: Mortality rate in Candida tropicalis infected candidemia patient; how it was run: as §5
Nakaseomyces glabratus [12] = experiment: Ratio of weight normalized daily dose in candidemia patient to MIC at 48 hrs against Candida glabrata; how it was run: as §1
Nakaseomyces glabratus [13] = experiment: Ratio of weight normalized daily dose in candidemia patient to MIC at 24 hrs against Candida glabrata; how it was run: as §1
Candida [14] = experiment: Ratio of AUC in surviving candidemia patient to MIC at 24 hrs against Candida species; how it was run: as §3
Candida albicans [15] = experiment: Ratio of AUC in candidemia patient to MIC against Candida albicans; how it was run: as §3
Homo sapiens [16] = species: Homo sapiens; experiment: Mortality rate stratified by 48 hrs MIC in susceptible Candida species infected patient
How it was run: (§6)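 Patients were fluconazole-treated nonneutropenic adults with candidemia. Isolate MICs were obtained by CLSI M27-A2 broth microdilution, read at 24 or 48 h. Patients were grouped by susceptibility breakpoint category. Mortality was compared by chi-square analysis.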

Candida tropicalis [17] = experiment: Ratio of AUC in candidemia patient to MIC against Candida tropicalis; how it was run: as §3
Nakaseomyces glabratus [18] = experiment: Antimicrobial activity against Candida glabrata at 48 hrs; how it was run: as §2
Homo sapiens [19] = species: Homo sapiens; experiment: Mortality rate stratified by 24 hrs MIC in dose-dependently susceptible Candida species infected patient; how it was run: as §6
Candida [20] = experiment: Ratio of AUC in surviving candidemia patient to MIC at 48 hrs against Candida species; how it was run: as §3
Clavispora lusitaniae [21] = experiment: Ratio of AUC in candidemia patient to MIC against Candida lusitaniae; how it was run: as §3
Candida parapsilosis [22] = experiment: Antimicrobial activity against Candida parapsilosis at 48 hrs; conditions: Lodderomyces parapsilosis; how it was run: as §2
Nakaseomyces glabratus [23] = experiment: Ratio of weight normalized daily dose in candidemia patient to MIC against Candida glabrata; how it was run: as §1
Candida tropicalis [24] = experiment: Antimicrobial activity against Candida tropicalis at 24 hrs; how it was run: as §2
Homo sapiens [25] = species: Homo sapiens; experiment: Ratio of weight normalized daily dose in non-surviving candidemia patient to MIC at 48 hrs against Candida species; how it was run: as §1
Nakaseomyces glabratus [26] = experiment: Ratio of AUC in candidemia patient to MIC against Candida glabrata; how it was run: as §3
Candida albicans [27] = experiment: Ratio of weight normalized daily dose in candidemia patient to MIC at 24 hrs against Candida albicans; how it was run: as §4
Homo sapiens [28] = species: Homo sapiens; experiment: Mortality rate in Candida glabrata infected candidemia patient; how it was run: as §5
Candida albicans [29] = experiment: Antimicrobial activity against Candida albicans at 48 hrs; how it was run: as §2
Homo sapiens [30] = species: Homo sapiens; experiment: Mortality rate in Candida parapsilosis infected candidemia patient; how it was run: as §5
Candida albicans [31] = experiment: Ratio of weight normalized daily dose in candidemia patient to MIC against Candida albicans; how it was run: as §4
Clavispora lusitaniae [32] = experiment: Ratio of weight normalized daily dose in candidemia patient to MIC against Candida lusitaniae; how it was run: as §1
Candida tropicalis [33] = experiment: Antimicrobial activity against Candida tropicalis at 48 hrs; how it was run: as §2
Homo sapiens [34] = species: Homo sapiens; experiment: Mortality rate stratified by 48 hrs MIC in dose-dependently susceptible Candida species infected patient; how it was run: as §6
Homo sapiens [35] = species: Homo sapiens; experiment: Mortality rate in Candida lusitaniae infected candidemia patient; how it was run: as §5
Candida [36] = experiment: Ratio of weight normalized daily dose in non-surviving candidemia patient to MIC at 24 hrs against Candida species; how it was run: as §1
Candida parapsilosis [37] = experiment: Antimicrobial activity against Candida parapsilosis at 24 hrs; conditions: Lodderomyces parapsilosis; how it was run: as §2
Homo sapiens [38] = species: Homo sapiens; experiment: Mortality rate stratified by 24 hrs MIC in susceptible Candida species infected patient; how it was run: as §6
Homo sapiens [39] = species: Homo sapiens; experiment: Mortality rate stratified by 24 hrs MIC in resistant Candida species infected patient; how it was run: as §6
Homo sapiens [40] = species: Homo sapiens; experiment: Mortality rate stratified by 48 hrs MIC in resistant Candida species infected patient; how it was run: as §6
Candida tropicalis [41] = experiment: Ratio of weight normalized daily dose in candidemia patient to MIC against Candida tropicalis; how it was run: as §1
Candida parapsilosis [42] = experiment: Ratio of weight normalized daily dose in candidemia patient to MIC against Candida parapsilosis; how it was run: as §1

Question: What does the source list for `OC(Cn1cncn1)(Cn1cncn1)c1ccc(F)cc1F` [FLUCONAZOLE]?
Answer: Ratio (Candida [1]): 10.7; MIC50 (Clavispora lusitaniae [2]): 0.5 µg/mL (≈ 1.63 µM); MIC90 (Clavispora lusitaniae [2]): 8 µg/mL (≈ 26.1 µM); MIC50 (Candida albicans [3]): 0.25 µg/mL (≈ 0.816 µM); Activity (Candida [4]): 13.3; Ratio (Candida [5]): 496; MIC50 (Nakaseomyces glabratus [6]): 4 µg/mL (≈ 13.1 µM); RatioAUC/MIC (Candida parapsilosis [7]): 635; MIC50 (Clavispora lusitaniae [8]): 2 µg/mL (≈ 6.53 µM); Ratio (Candida albicans [9]): 13.17; Activity (Homo sapiens [10]): 16.3%; Activity (Homo sapiens [11]): 0%; Ratio (Nakaseomyces glabratus [12]): 1.51; Ratio (Nakaseomyces glabratus [13]): 1.88; Ratio (Candida [14]): 775; RatioAUC/MIC (Candida albicans [15]): 946; Activity (Homo sapiens [16]): 18%; RatioAUC/MIC (Candida tropicalis [17]): 657; MIC50 (Nakaseomyces glabratus [18]): 0.5 µg/mL (≈ 1.63 µM); MIC90 (Nakaseomyces glabratus [18]): 8 µg/mL (≈ 26.1 µM); Activity (Homo sapiens [19]): 50%; Ratio (Candida [20]): 614; RatioAUC/MIC (Clavispora lusitaniae [21]): 232; MIC50 (Candida parapsilosis [22]): 0.5 µg/mL (≈ 1.63 µM); MIC90 (Candida parapsilosis [22]): 8 µg/mL (≈ 26.1 µM); Ratio (Nakaseomyces glabratus [23]): 1.9; MIC50 (Candida tropicalis [24]): 1 µg/mL (≈ 3.27 µM); Ratio (Homo sapiens [25]): 6.1; RatioAUC/MIC (Nakaseomyces glabratus [26]): 182; Ratio (Candida albicans [27]): 15.39; Activity (Homo sapiens [28]): 36.4%; MIC50 (Candida albicans [29]): 0.5 µg/mL (≈ 1.63 µM); MIC90 (Candida albicans [29]): 8 µg/mL (≈ 26.1 µM); Activity (Homo sapiens [30]): 0%; Ratio (Candida albicans [31]): 15.4; Ratio (Clavispora lusitaniae [32]): 3.3; MIC50 (Candida tropicalis [33]): 0.5 µg/mL (≈ 1.63 µM); MIC90 (Candida tropicalis [33]): 8 µg/mL (≈ 26.1 µM); Activity (Homo sapiens [34]): 50%; Activity (Homo sapiens [35]): 33.3%; Ratio (Candida [36]): 7; MIC50 (Candida parapsilosis [37]): 1.25 µg/mL (≈ 4.08 µM); Activity (Homo sapiens [38]): 18%; Activity (Homo sapiens [39]): 50%; Activity (Homo sapiens [40]): 50%; Ratio (Candida tropicalis [41]): 11.4; Ratio (Candida parapsilosis [42]): 10.7

From ChEMBL document CHEMBL1142179, “Association of fluconazole area under the concentration-time curve/MIC and dose/MIC ratios with mortality in nonneutropenic patients with candidemia” (2007)
